Each structure is given as a SMILES string. Activity calls are given as the source filed them. The rule behind the calls is not given here. Some results are limits rather than exact numbers.

Data set [1] can be described thus: Selectivity index, ratio of CC50 for cytotoxicity against human HepDES19 cells to EC50 for antiviral activity against Hepatitis B virus infected in human HepDES19 cells. The format is toxicity, cell-based. The settings on record: for selectivity ratio: HepDES19 cells, read-out: Ratio CC50/EC50. In short, it runs like this:
(§1)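 HepDES19 (HepG2-derived, tetracycline-repressible HBV cassette) cells were induced to replicate HBV by tetracycline withdrawal and exposed to compound for 3 days. Replication was read by strand-preferential qPCR; cytotoxicity by MTS assay.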

Data set [2] deals with Hepatitis B virus. In words: Antiviral activity against Hepatitis B virus infected in human HepDES19 cells assessed as reduction in viral DNA replication measured after 3 days by q-PCR assay. The format is functional, organism-based. In short, it runs like this: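 HepDES19, a HepG2 derivative with a tetracycline-repressible HBV cassette, was induced to replicate HBV by tetracycline withdrawal. Cells were exposed to compound for 3 days. Replication was measured by strand-preferential qPCR.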

The nature of data set [3]: Cytotoxicity against human HepDES19 cells assessed as reduction in cell viability incubated for 72 hrs by MTS assay. The format is toxicity, cell-based. The settings on record: for CC50 at 72 h: HepDES19 cells. In short, it runs like this:
as §1

The test system of data set [4] is Hepatitis B virus. In words: Antiviral activity against Hepatitis B virus ayw1 infected in human HepG2 2.2.15 cells assessed as reduction in viral DNA replication preincubated for 3 days followed by media replacement and measured 6 days after first dose by q-PCR assay. The conditions noted are these: ayw1, HepG2 2.2.15, 144 h.
Data set [5] is described as follows: Selectivity index, ratio of CC50 for cytotoxicity against human HepG2 2.2.15 cells to EC50 for antiviral activity against Hepatitis B virus ayw1 infected in human HepG2 2.2.15 cells. The format is toxicity, cell-based. The settings on record: read-out: Ratio CC50/EC50. In short, it runs like this:
(§2)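 HepG2 2.2.15 cells seeded at 1.5 × 10^4 cells/well in DMEM with 2% FBS, 380 μg/mL G418 and glutamine, using interior wells only. After 16-24 h, the medium was replaced with serial compound dilutions in triplicate, refreshed at day 3. At day 6, pronase-treated supernatant HBV DNA was measured by TaqMan qPCR against a standard curve (EC50/EC90). MTS viability on the same plate gave CC50; SI = CC50/EC.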

Data set [6] can be described thus: Cytotoxicity against human HepG2 2.2.15 cells assessed as reduction in cell viability by MTS assay. The format is toxicity, cell-based. In short, it runs like this: as §2
In general terms: Tetrazolium assays rely on reduction of a dye to a coloured formazan, in cell work by metabolically active cells.

A short description of data set [7]: Selectivity index, ratio of CC50 for cytotoxicity against human HepG2 2.2.15 cells to EC90 for antiviral activity against Hepatitis B virus ayw1 infected in human HepG2 2.2.15 cells. The format is toxicity, cell-based. In short, it runs like this:
as §2

Data set [8] concerns Hepatitis B virus. The experiment in a line: Antiviral activity against Hepatitis B virus ayw1 infected in human HepG2 2.2.15 cells assessed as reduction in viral DNA replication preincubated for 3 days followed by media replacement and measured after 6 days by q-PCR assay. The format is functional, organism-based. The conditions noted are these: ayw1, HepG2 2.2.15. In short, it runs like this:
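HepG2 2.2.15 cells at 1.5 × 10^4 cells/well in DMEM with 2% FBS and 380 μg/mL G418, treated after 16-24 h at several concentrations in triplicate. Compound medium renewed on day 3. Supernatant taken on day 6, pronase-treated, and extracellular HBV DNA measured by TaqMan qPCR against a purified HBV DNA standard curve. EC50 and EC90 taken from the DNA reduction. Lamivudine served as positive control and medium alone as virus control.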

For data set [9], the system named is Hepatitis B virus. The experiment in a line: Antiviral activity against Hepatitis B virus infected in human HepDES19 cells assessed as reduction in capsid accumulation by measuring intracellular HBV nucleocapsid level after 5 days by agarose gel electrophoresis-based assay. The settings on record: time 5.0 day. The format is functional, organism-based. In short, it runs like this: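 HepDES19 cells replicating HBV were treated for 5 days. They were lysed in 10mM Tris pH 7.4, 1% Tween 20 and 150mM NaCl with protease inhibitors. Lysates were digested with micrococcal nuclease plus 10mM CaCl2 (final), normalised for protein by Bradford, and run on native agarose gels. Gels were capillary-blotted to nitrocellulose and probed with anti-HBcAg and an AP-conjugated secondary with BCIP/NBT. Bands were quantified by densitometry.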

Where [10] appears, read: Hepatitis B virus, HepDES19, 72 h.

Take `Nc1c(N2CCC[N+]3(CC2)CC[N+]2(CCCNCC2)CC3)ncnc1N1CCC[N+]2(CC1)CC[N+]1(CCCNCC1)CC2` (configuration not stated): the selectivity ratio in [1] worked out at 2.5. In the data set with Hepatitis B virus [2] (setting [10]), the EC50 (as a rule, the concentration that produces a half-maximal response) was 40 µM. For the same molecule, the half-maximal cytotoxic concentration (CC50) (as a rule, the concentration at which the toxic effect on the cells reaches its halfway point) at 72 h in data set [3] stood at 100 µM.
For `O=Cc1c(N2CC[N+]3(CCC[N+]4(CCNCC4)CC3)CC2)nc(-c2ccccc2)nc1N1CC[N+]2(CCC[N+]3(CCNCC3)CC2)CC1` the same measures were 1.8, 48 µM and 88 µM.
As to `Cl.Cl.Clc1nc(N2CCC[N+]3(CC2)CC[N+]2(CCCNCC2)CC3)nc(N2CCC[N+]3(CC2)CC[N+]2(CCCNCC2)CC3)n1.[Br-].[Br-].[Br-].[Br-]` (configuration not stated), the “Ratio CC50/EC50” value in data set [1] was 0.67. The EC50 in the data set on Hepatitis B virus [2] (hepdes19) is > 100 µM. Moreover, the CC50 in data set [3] (hepdes19, 72 h, 72 h) was determined as 67 µM.
Regarding `Nc1c(N2CC[N+]3(CCC[N+]4(CCNCC4)CC3)CC2)ncnc1N1CC[N+]2(CCC[N+]3(CCNCC3)CC2)CC1`, in the data set with Hepatitis B virus [4], the 90% effect concentration (EC90) (in general, the concentration needed for an effect of 90%) was 78.1 µM. Also, the selectivity ratio in [5] was > 5; in data set [1], 4.5; in data set [7] it was > 1. Moreover, in data set [6], the cytotoxic concentration (CC50) was > 100 µM. For the same molecule, the EC50 with Hepatitis B virus [2] (setting [10]) and with Hepatitis B virus [8] was 22 µM throughout. Besides, the CC50 at 72 h in data set [3] was determined as 100 µM.
For `O=[N+]([O-])c1c(N2CC[N+]3(CCC[N+]4(CCNCC4)CC3)CC2)ncnc1N1CC[N+]2(CCC[N+]3(CCNCC3)CC2)CC1`, the selectivity ratio in data set [1] was 11. Besides, the half-maximal effective concentration (EC50) in the data set with Hepatitis B virus [2] (setting [10]) turned out to be 9 µM. For the same molecule, the half-maximal cytotoxic concentration (CC50) at 72 h in data set [3] came out at 100 µM.
For `Cc1nc(N2CCC[N+]3(CC2)CC[N+]2(CCCNCC2)CC3)c([N+](=O)[O-])c(N2CCC[N+]3(CC2)CC[N+]2(CCCNCC2)CC3)n1` (configuration not stated) the same measures were 19, 5.3 µM and 100 µM.
In the case of `O=Cc1c(O)nc(N2CC[N+]3(CCC[N+]4(CCNCC4)CC3)CC2)nc1N1CC[N+]2(CCC[N+]3(CCNCC3)CC2)CC1`, the selectivity ratio in data set [1] was found to be 100. For the same molecule, the EC50 with Hepatitis B virus [2] (setting [10]) was determined as 1 µM. In addition, the CC50 at 72 h in data set [3] turned out to be 100 µM.
In the case of `Cc1nc(N2CC[N+]3(CC2)CC[N+]2(CCNCC2)CC3)c(N)c(N2CC[N+]3(CC2)CC[N+]2(CCNCC2)CC3)n1`, in the data set on Hepatitis B virus [4], the EC90 was 15.7 µM. The selectivity ratio was > 54 in [5], 143 in [1] and > 6 in data set [7]. For the same molecule, the CC50 in [6] is > 100 µM. Besides, the figures for the EC50 in the data set on Hepatitis B virus [2] (setting [10]) and in the data set on Hepatitis B virus [8] were 0.7 µM and 1.86 µM, respectively. Besides, the CC50 at 72 h in [3] amounted to 100 µM.
Consider `O=Cc1c(N2CCC[N+]3(CC2)CC[N+]2(CCCNCC2)CC3)nc(-c2ccccc2)nc1N1CCC[N+]2(CC1)CC[N+]1(CCCNCC1)CC2` (configuration not stated), for which, in [1], the selectivity ratio was determined as 8.4. Besides, the EC50 in the data set with Hepatitis B virus [2] (setting [10]) is 11 µM. Besides, the CC50 at 72 h in [3] came out at 92 µM.
Regarding `O=Cc1c(N2CC[N+]3(CC2)CC[N+]2(CCNCC2)CC3)nc(-c2ccccc2)nc1N1CC[N+]2(CC1)CC[N+]1(CCNCC1)CC2`, the EC90 with Hepatitis B virus [4] was 26.5 µM. In addition, the values for the selectivity ratio in data set [5], in data set [1] and in data set [7] were > 47, 41 and > 4, respectively. Further, the CC50 in data set [6] was > 100 µM. In addition, the EC50 was 2.1 µM with Hepatitis B virus [2] (setting [10]) and 2.13 µM in the data set on Hepatitis B virus [8]. In addition, the CC50 at 72 h in data set [3] is 86 µM.
Turning to `Clc1nc(N2CCC[N+]3(CC2)CC[N+]2(CCCNCC2)CC3)nc(N2CCC[N+]3(CC2)CC[N+]2(CCCNCC2)CC3)n1` (configuration not stated), the outcome with Hepatitis B virus [9] was Active.
As to `Clc1nc(N2CCC[N+]3(CC2)CC[N+]2(CCCNCC2)CC3)nc(N2CCC[N+]3(CC2)CC[N+]2(CCCNCC2)CC3)n1.[Br-].[Br-].[Br-].[Br-]` (configuration not stated), in data set [1], the “Ratio CC50/EC50” value is listed as 13. Also, the EC50 in the data set with Hepatitis B virus [2] (hepdes19) stood at 7.5 µM. Moreover, in data set [3], the CC50 at 72 h was 99 µM.
For the molecule `Cc1nc(N2CC[N+]3(CCC[N+]4(CCNCC4)CC3)CC2)c([N+](=O)[O-])c(N2CC[N+]3(CCC[N+]4(CCNCC4)CC3)CC2)n1`, the EC90 in the data set with Hepatitis B virus [4] amounted to 58.1 µM. Moreover, the figures for the selectivity ratio in data set [5], in data set [1] and in data set [7] were > 15, 15 and > 2, respectively. For the same molecule, the CC50 in [6] is > 100 µM. The figures for the EC50 with Hepatitis B virus [2] (setting [10]) and in the data set with Hepatitis B virus [8] were 6.5 µM and 6.53 µM, respectively. The outcome in the data set with Hepatitis B virus [9] was Active. In addition, the CC50 at 72 h in data set [3] was 100 µM.
For the molecule `O=Cc1c(N2CC[N+]3(CCC[N+]4(CCNCC4)CC3)CC2)ncnc1N1CC[N+]2(CCC[N+]3(CCNCC3)CC2)CC1`, the selectivity ratio in data set [1] was < 1. Moreover, in the data set on Hepatitis B virus [2] (setting [10]), the EC50 is > 100 µM. In addition, in [3], the CC50 at 72 h amounted to 100 µM.
Regarding `O=Cc1c(N2CCC[N+]3(CC2)CC[N+]2(CCCNCC2)CC3)ncnc1N1CCC[N+]2(CC1)CC[N+]1(CCCNCC1)CC2` (configuration not stated), in data set [1], the selectivity ratio was < 1. For the same molecule, the EC50 with Hepatitis B virus [2] (setting [10]) is > 100 µM. In data set [3], the cytotoxic concentration (CC50) at 72 h stood at 100 µM.
`Nc1ccn([C@@H]2CS[C@H](CO)O2)c(=O)n1` [LAMIVUDINE]: the EC90 with Hepatitis B virus [4] worked out at 0.541 µM. Also, the selectivity ratio in data set [5] is > 113; in [7], > 4. Also, the cytotoxic concentration (CC50) in [6] is > 2 µM. For the same molecule, in the data set with Hepatitis B virus [8], the EC50 turned out to be 0.018 µM.
Consider `O=[N+]([O-])c1c(N2CCC[N+]3(CC2)CC[N+]2(CCCNCC2)CC3)ncnc1N1CCC[N+]2(CC1)CC[N+]1(CCCNCC1)CC2` (configuration not stated), for which the selectivity ratio in data set [1] is 11. For the same molecule, the 50% effective concentration (EC50) with Hepatitis B virus [2] (setting [10]) stood at 9 µM. In addition, the CC50 at 72 h in data set [3] is 100 µM.
